Screening data from PubChem.
14-3-3 Bad inh – disrupts binding of bovine 14-3-3 zeta to phospho-Bad peptide; actives 0.71% (n = 220,000); AID 781; TR-FRET 14-3-3zeta/Dy647-pBad peptide displacement, 1 h; inhibition, % at 21.7 µM;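 active = inhibition above about 70%, limit read from the data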;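 also: 0% = full 14-3-3 plus peptide FRET controls and 100% = background without 14-3-3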
Target sequence (P63103 whole entry, looked up): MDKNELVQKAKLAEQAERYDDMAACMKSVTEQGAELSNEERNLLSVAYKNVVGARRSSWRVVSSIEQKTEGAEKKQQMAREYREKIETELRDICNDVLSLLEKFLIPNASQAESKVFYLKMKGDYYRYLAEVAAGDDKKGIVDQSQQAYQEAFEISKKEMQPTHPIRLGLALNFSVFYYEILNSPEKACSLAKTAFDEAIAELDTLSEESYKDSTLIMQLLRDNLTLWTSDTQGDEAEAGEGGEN
Wee1 degr inh – human Wee1 degradation inhibition, primary screen. P30291. HeLa Luc-Wee1K328M stability, luciferase luminescence; 100% = proteasome inhibitor MG132 effect. reporter increase, % at 5 µM. actives 1.2% (n = 220,000). AID 1321;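 active = activation above the mean of all tested compounds plus 3 SD, set per screening run, cut at about 8.8% in these data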;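 also: cells exposed to compound for 20 h before luminescence read; 0% = DMSO alone and 100% = MG132 at 30 µM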
Hck Nef HTS – human Hck-Nef kinase inhibition; P08631; Recombinant Hck-YEEI plus Nef, Z-Lyte FRET kinase assay; inhibition, % at 20 µM; actives 0.68% (n = 220,000); AID 463187;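 active = Hck-Nef kinase inhibition above about 50%, limit read from the data; inactive = inhibition below that limit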;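 also: 0% = DMSO with Hck plus Nef and 100% = Hck alone without Nef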
Tb hexokinase – T. brucei hexokinase 1 inhibition; AID 1430; inhibition, % at 10 µM; recombinant TbHK1, G6PDH-coupled NADH A340; actives 0.11% (n = 220,000);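 active = inhibition of 50% or more in the single-dose primary screen; inactive = inhibition below 50%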
MDM2 E3 inh – Mdm2 E3 ligase (human) inhibition; cell-based MDM2 ubiquitination luciferase reporter, 2 h; 0 = plate control, 100 = twice control, blank-subtracted; signal enhancement, % at 5 µM; AID 1230; actives 0.11% (n = 210,000); Q00987;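 active = signal enhancement of 30% or more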;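 also: luminescence tracks abundance of the self-degrading MDM2-luciferase fusion protein; higher signal means inhibition of MDM2 E3 ligase activity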
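Assay system: stable mammalian line carrying autodegrading MDM2–luciferase fusion reporter; Input: 2000 cells in each well; Compound dosing: single-point 5 µM; Schedule: 2 h compound exposure at 37 °C; Signal: SteadyLite luciferase luminescence after 15 min room-temperature reagent incubation; Evaluation: % luminescence enhancement versus blank-corrected plate control mean; Benchmarks: plate controls and plate blanks.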
Hck-Nef confirm – Hck-Nef kinase inhibition, confirmation | shares compounds with Hck Nef HTS | Recombinant Hck-YEEI:Nef, Z-Lyte FRET kinase assay | calls only at 10 µM | actives 28% (n = 1,300) | AID 463188;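 active = average inhibition of at least 50%, with Z-scores no higher than 3 in both the phospho-tyrosine peptide and fluorescence counterscreens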
* = called active by the depositor; i = inactive; . = no result shown; + = active, no number. An excerpt weighted towards active compounds, which were near 2.7% of everything screened.

SMILES	14-3-3 Bad inh	Wee1 degr inh	Hck Nef HTS	Tb hexokinase	MDM2 E3 inh	Hck-Nef confirm
Cc1ccccc1-n1c(O)c(C(c2ccncc2)c2c(O)n(-c3ccccc3C)c(=O)[nH]c2=O)c(=O)[nH]c1=O	3	-3	12	-11	-12	.
CCCNC(=O)c1c(N)n(CC2CCCO2)c2nc3ccccc3nc12 (stereo unspecified)	-6	-3	57*	-12	2	.
O=C1NC(=O)N(c2ccccc2)C(=O)/C1=C/c1ccoc1	-2	2	18	-8	-10	.
O=C1NC(=O)N(CCc2ccc(F)cc2)C(=O)/C1=C/c1cccs1	25	1	149*	-1	-1	+
O=C(O)CCn1cc(C=C2C(=O)NC(=S)NC2=O)c(-c2cc3ccccc3oc2=O)n1	38	3	48	-7	6	.
O=C1NC(=O)N(c2ccc(Cl)cc2)C(=O)/C1=C/c1coc2ccc(O)cc2c1=O	11	7	75*	-20	-14	+
COc1ccc(N2C(=O)NC(=O)/C(=C/c3ccc([N+](=O)[O-])s3)C2=O)cc1	2	7	19	-16	0	.
O=C(Nc1ccc2ccccc2c1)N1C[C@H]2C[C@@H](C1)c1cccc(=O)n1C2	0	-3	16	-13	0	.
c1ccc(-c2nnc(C3CC(c4cccnc4)=NO3)o2)cc1 (stereo unspecified)	0	.	21	-9	5	.
CC(C)OCCCNC(=O)c1c(N)n(CC2CCCO2)c2nc3ccccc3nc12 (stereo unspecified)	.	-1	52*	-22	-12	.
O=[N+]([O-])c1cc(S(=O)(=O)c2ccc(O)c([N+](=O)[O-])c2)ccc1O	0	1	4	35	-7	.
N#CC1=C(N)Oc2c(c(=O)sc3ccccc23)C1c1cccnc1 (stereo unspecified)	-1	1	0	-5	-7	.
COc1ccc(N2C(=O)NC(=O)/C(=C\c3ccc([N+](=O)[O-])s3)C2=O)cc1	5	-3	64*	-7	2	i
S=C1NCCN1	-3	-1	-1	-2	.	.
COc1ccc(N2C(=O)/C(=C/C=C/c3ccccc3[N+](=O)[O-])C(=O)NC2=S)cc1	46	-3	63*	1	-19	+
CCCCCCn1c(N)c(C(=O)NCCN2CCOCC2)c2nc3ccccc3nc21	4	0	65*	-17	-4	i
O=C1NC(=O)N(c2ccccc2)C(=O)/C1=C/c1coc2ccc(O)cc2c1=O	10	-1	87*	-34	.	+
O=C(O)CCn1cc(C=C2C(=O)NC(=S)NC2=O)c(-c2ccccc2)n1	29	3	90*	-3	.	i
O=C1NC(=O)N(CCc2ccc(F)cc2)C(=O)/C1=C/c1ccco1	20	1	167*	14	-7	+
COc1ccc(/C=C2/C(=O)N(Cc3ccco3)C(=O)N(C(C)C)C2=O)cc1	-1	1	95*	11	2	i
